Measured values reported in the RNAGym collection of RNA variant scans (doi:10.1126/science.aae0568).
Variants at the floor of the assay were thinned out.

B1: tRNA (parent)
chain: GUUCCGUUGGCGUAAUGGUAACGCGUCUCCCUCCUAAGGAGAAGACUGCGGGUUCGAGUCCCGUACGGAACG

Variants of: B1
Experiment: yeast fitness relative to wild type (ratio to wild type); higher = fitter; tRNA-Arg(CCU), competitive growth, 37 C, YPD
Procedure, shortened: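 Gene amplicons from the start population and from each of six end populations were read by 100-nucleotide paired-end sequencing. Those end populations came from pooled Saccharomyces cerevisiae strains carrying tRNA-Arg(CCU) gene variants at the native locus, competed in YPD at 37°C for 24 hours. Fitness relative to wild type was worked out from changes in genotype frequencies. Genotypes needed ≥ 100 starting reads, and estimates < 0.5 were set to 0.5.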

Variant | yeast fitness
U2G G25A | 0.986
U2G C24A C46A A70C | 1.01
U2C G23C C31G C33U A42G G52C A70G | ≤ 0.5
U2C G48A C60U | ≤ 0.5
U2G G18A C29G C31G | ≤ 0.5
U2G C11U A40G G50C | ≤ 0.5
U2G C49U C66U | 0.606
U2G U13A C60U | 0.816
U2G G9A A36G A57G C60U | 0.672
U2G A21C C22U C31U C33U C62A | ≤ 0.5
U2G G10A A69C | ≤ 0.5
U2G U3C C55U C61A | ≤ 0.5
U2G G18C G23U U64A | 0.606
U2G C11U G52C C55G A70G | ≤ 0.5
U2C G23C C55G | 0.553
U2C G51C | 0.687
U2C G51A | 0.822
U2C U26C C61G G63A A69U | 0.56
U2G A37C G41A C49U | ≤ 0.5
U2C G23A G38A G56C C61U | ≤ 0.5
U2G G9C A20G A42C C46G C49U C66U A69C | ≤ 0.5

Variant | yeast fitness
U2G U13A C22U C61U C66U | ≤ 0.5
U2G G6A C27U A36U C60G | 0.526
U2G U7C A69U | ≤ 0.5
U2G C33U G58C A70U | 0.581
U2G G10C A40G A57G | ≤ 0.5
U2G A21G A57C G63A | ≤ 0.5
U2G C4U C29G | ≤ 0.5
U2G C22A G56A U59G | ≤ 0.5
U2G A20U | 0.757
U2G C33G C62U A65U | ≤ 0.5
U2G C11G A20G C24U C31G | 0.615
U2G C4U C62U G68U | ≤ 0.5
U2C U28C A37U U53A | 0.547
U2G G51A G58C | 0.562
U2C U13C G38A | 0.596
U2C U35C | 0.829
U2G G12A U35C | ≤ 0.5
U2G C31U G50A C60U | ≤ 0.5
U2C U3C C22U C34U | ≤ 0.5
U2C U16A G67C | 0.644
U2G A43G G56A | 0.589

Variant | yeast fitness
U2G C4U G25A A40C C46U | ≤ 0.5
U2C U3G G18A A65U | ≤ 0.5
U2G A20U G25C C49G | ≤ 0.5
U2G C31G A57U C60A | ≤ 0.5
U2G C5U C34G C62U | ≤ 0.5
U2C U3A A14C C30U A40U C49U | ≤ 0.5
U2G C24A A45G | 0.586
U2G A21G C49U | 0.708
U2G G52C C61G | ≤ 0.5
U2G U16C | 0.969
U2G U16A | 1.15
U2G C31U U54G | ≤ 0.5
U2G G9C G12A A42C C46A G68C | ≤ 0.5
U2G C34G | 0.655
U2G C34U | 0.616
U2C U28C C34U | ≤ 0.5
U2G A40C A65G C66G | ≤ 0.5
U2G A14C A42C | ≤ 0.5
U2G C27U C46U G68C | 0.763
U2C U13C C22G U26A C31U A42C G50C U64A C66U G68C | ≤ 0.5
U2G G9A | 1.01

Variant | yeast fitness
U2G G17A C24U A36U A37U | 0.585
U2G A14C C30U U54G C55A | ≤ 0.5
U2G C24A A45G C61G C62U | ≤ 0.5
U2G C4A U16C | ≤ 0.5
U2C U54A | 0.612
U2G G52A | 0.774
U2G G12U A43U | 0.631
U2C G56C | 0.727
U2G U19A A21G A65U G67C | 0.543
U2G A15U C24G U53A U64A | ≤ 0.5
U2C U8A G38C C60A | ≤ 0.5
U2C U3C A21C C24A A65C | ≤ 0.5
U2G C5U A21C G48A G50C | ≤ 0.5
U2G U13G C49U G56A A70G | ≤ 0.5
U2G U3C A20G C33U G39A | ≤ 0.5
U2G C33U C34G G48C G67C | ≤ 0.5
U2G C27U A36G C62A | ≤ 0.5
U2G G10C | 0.527
U2G C46A G56C | ≤ 0.5
U2C U3A A40C | ≤ 0.5
U2G C11U G23A | ≤ 0.5
